The list is not random: actives were taken first. Their share in the collection is about 2.5%.
ABHD4 inh: ABHD4 (mouse) inhibition, primary FP screen; Q8VD66; purified mABHD4, FP-Rh probe fluorescence polarization; inhibition, % at 8.92 µM; actives 0.54% (n = 370,000);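 active = inhibition exceeding the mean over every tested compound plus 3 SD, cut at about 30% in these data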;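 note: 0% = plate median of compound wells and 100% = S159A mutant with DMSO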
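Assay system: mouse ABHD4 enzyme, wild type / Also added: fluorescent activity-based probe FP-Rh / Doses: single nominal dose of 8.92 µM, 0.89% DMSO final / Timing: 45 min compound pre-incubation plus 60 min probe step, 25 °C / Signal: FP readout, ex 525 nm / em 598 nm / Control set: S159A mutant/DMSO as 100%, compound-well median as 0%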
SIAE inh: human SIAE inhibition, primary screen; inhibition, % at 9.66 µM; AID 1053197; SIAE FP-Rh probe binding, fluorescence polarization; actives 0.69% (n = 370,000); Q9HAT2;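 active = inhibition above a cutoff: mean of compounds within the control limits plus 3 SD of those, cut at about 17% in these data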;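 note: 0% = plate median of compound wells and 100% = probe without SIAE protein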
PRMT1 inh: PRMT1 (human) inhibition, primary screen; recombinant PRMT1, activity-based probe fluorescence polarization; inhibition, % at 2.79 µM; actives 1.3% (n = 370,000);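 active = inhibition above about 21% made by adding two undisclosed values, limit read from the data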
TCR CD3 inh: human TCR-CD3 binding inhibition; TAMRA-labeled TCR probe fluorescence, biochemical; inhibition, % at 9.4 µM; actives 0.37% (n = 360,000); in the data active = inhibition above about 19%;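 note: recombinant mutant TCR 2C K166C tagged with TAMRA read by polarization; 0% = receptor in buffer alone and 100% = receptor with positive control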
HTRA1 inhibitor: inhibitors of human serine peptidase HTRA1; inhibition, % at 5.96 µM; recombinant HTRA1, FP-rhodamine activity-based probe, fluorescence polarization; actives 0.5% (n = 340,000); Q92743; in the data active = inhibition above about 36%;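 note: 0% = enzyme with DMSO and 100% = wells lacking enzyme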
Target sequence (Q92743 whole entry, looked up): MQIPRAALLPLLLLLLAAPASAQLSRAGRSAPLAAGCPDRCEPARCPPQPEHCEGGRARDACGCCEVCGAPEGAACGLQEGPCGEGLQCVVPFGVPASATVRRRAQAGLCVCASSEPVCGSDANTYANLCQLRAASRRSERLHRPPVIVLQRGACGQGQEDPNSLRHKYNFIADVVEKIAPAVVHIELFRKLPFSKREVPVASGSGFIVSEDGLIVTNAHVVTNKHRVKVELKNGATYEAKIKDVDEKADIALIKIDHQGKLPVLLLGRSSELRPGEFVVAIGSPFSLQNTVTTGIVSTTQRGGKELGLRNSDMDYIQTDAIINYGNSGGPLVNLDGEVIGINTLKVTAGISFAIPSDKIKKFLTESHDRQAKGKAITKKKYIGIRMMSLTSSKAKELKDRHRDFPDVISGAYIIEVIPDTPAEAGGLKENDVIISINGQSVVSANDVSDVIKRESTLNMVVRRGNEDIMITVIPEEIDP
ABHD4 confirm: ABHD4 (mouse) inhibition, FP confirmation; inhibition, % at 8.92 µM; shares compounds with ABHD4 inh; actives 55% (n = 1,800); purified mABHD4, FP-Rh probe fluorescence polarization;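 active = mean inhibition across replicates above the hit cutoff set in the primary screen, cut at about 30% in these data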;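 note: 0% = wild-type ABHD4 with DMSO and 100% = catalytically dead S159A mutant with DMSO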
* = called active by the depositor; . = not tested or not shown.

SMILES | ABHD4 inh | SIAE inh | PRMT1 inh | TCR CD3 inh | HTRA1 inhibitor | ABHD4 confirm
O=C(O)c1ccc(S(=O)(=O)c2ccc3c(c2)C(=O)N(c2ccc(O)cc2)C3=O)cc1 | 91.9* | 7.6 | 19.2 | 11.2 | 14.4 | -17.6
O=C1NC(Cc2cnc[nH]2)C(=O)N2CCCC12 (stereo unspecified) | 0.0 | -11.3 | 6.6 | 0.8 | . | .
CC1(C(=O)NS(=O)(=O)C2CC2)CCCN(C(=O)c2cccc(Cl)c2)C1 (stereo unspecified) | -0.5 | 0.7 | 0.3 | -5.8 | . | .
Cc1cc2ccccn2c1C(=O)c1ccc(NN)c([N+](=O)[O-])c1 | 33.4* | 8.1 | 13.7 | -2.5 | -0.8 | 17.0
CC1(C)CC2(CC(c3ccc(F)cc3)c3ccc(O)cc3O2)NC(=S)N1 (stereo unspecified) | 1.1 | -4.0 | 16.7 | -12.5 | -4.0 | .
CC(=O)Oc1ccc2c(=O)c(Oc3ccccc3)c(C)oc2c1OC(C)=O | 41.9* | -6.3 | 15.1 | -5.6 | 33.6 | -8.3
Cc1ccc(Nc2cc(C)c3c(O)cccc3n2)cc1C | 44.0* | 17.8* | 4.5 | -6.2 | 14.2 | 50.7*
CCOC(=O)c1ccc[n+](CC(=O)c2ccc(NC(=O)c3ccccc3)cc2)c1 | 1.2 | -2.9 | -2.7 | 6.2 | -22.2 | .
COc1ccc(NC(=O)C(c2cc3c(cc2[N+](=O)[O-])OCO3)N(C)C)cc1 (stereo unspecified) | 70.4* | 6.6 | 0.4 | 14.8 | 9.9 | -1.9
O=C(OCc1ccccc1)C1CCCN1C(=O)c1cccs1 (stereo unspecified) | -0.2 | -0.9 | 1.1 | 7.0 | -2.4 | .
Cc1ccc(S(=O)(=O)/N=C2/C=C(Sc3ncn[nH]3)C(=O)c3ccccc32)cc1 | . | . | . | . | 21.6 | .
CC(=NNc1cc(C)c2ccccc2n1)c1ccccn1 | 7.0 | 7.2 | 5.3 | -3.7 | . | .
O=C(O)c1ccc(N2CCN(C(c3ccccc3)c3ccccc3)CC2)c([N+](=O)[O-])c1 | 32.4* | -1.8 | 3.8 | -3.7 | -4.3 | 47.4*
COc1ccc(Br)cc1/C=C(\C(=O)O)c1ccc(S(=O)(=O)N2CCCC2)s1 | 29.6* | -3.8 | 7.5 | -5.6 | -9.6 | 13.3
Cc1ccc2[nH]c3c(NCc4ccccc4)ncnc3c2c1 | 41.2* | 24.1* | 1.6 | 1.1 | . | 20.2
CCc1cc2c(=O)c(-c3nc4ccccc4n3C)c(C)oc2cc1OC(C)=O | -6.1 | -3.1 | -3.4 | 4.4 | 10.2 | .
O=C(O)c1cccc2c1-c1ccccc1/C2=N\Nc1ccccc1 | 38.0* | 1.8 | 5.7 | 7.1 | 0.6 | 23.1
O=C(O)c1ccc(N/N=C/c2cn(Cc3ccc(F)cc3)c3ccccc23)cc1 | 49.5* | 10.4 | 18.2 | 5.6 | -1.6 | 55.3*
Cc1cc2cc(CNC(=O)c3ccc(Br)o3)ccc2[nH]1 | 7.2 | 5.4 | 19.3 | 2.8 | 12.2 | .
CCc1ccc(S(=O)(=O)Nc2cc(SCC(=O)O)c(O)c3ccccc23)cc1 | 31.4* | 6.9 | 76.8* | 0.3 | 29.7 | 45.0*
COc1ccc(C(=O)c2c3ccc([N+](=O)[O-])cc3[n+]([O-])n2CCCC(N)=O)cc1 | 7.5 | -7.5 | 3.6 | 4.7 | -0.3 | .
CC1Cc2ccccc2N1C(=O)CN1CCC(C(N)=O)CC1 (stereo unspecified) | 6.6 | 5.7 | 2.5 | -1.8 | -0.4 | .
COc1cc(OC)cc(C(=O)Nc2nc(CC(=O)NCc3ccc(F)cc3)cs2)c1 | 43.4* | -0.4 | 0.8 | -8.2 | -45.4 | 35.4*
O=C1OC(c2ccccc2)(c2cc(Br)c(O)c(Br)c2)c2ccccc21 (stereo unspecified) | 35.1* | -1.4 | -0.2 | 5.5 | -6.5 | 31.7*
N=C1c2c(cc(=O)n3c2[nH]c2ccccc23)CN1CCN1CCOCC1 | 30.8* | 12.6 | 6.2 | -2.4 | 25.6 | 12.7
CN1CCN(C2=C(NS(=O)(=O)c3cccs3)C(=O)c3ccccc3C2=O)CC1 | 2.5 | -2.6 | -3.8 | 1.1 | 1.5 | .
N=c1n(CCN2CCCCC2)c2ccccc2n1CC(=O)c1cccs1 | 42.8* | 1.4 | -3.5 | 5.5 | 1.9 | 12.7
Cc1c(C(=O)Nc2ccc(F)cc2)cn2c(nc3ccccc32)c1C#N | 2.4 | -6.1 | -3.3 | 2.4 | 4.7 | .
CC(=O)Nc1n[nH]c(=S)s1 | 7.2 | 9.7 | 8.0 | 2.1 | -0.7 | .
O=C(Nc1sc(-c2ccccc2)cc1C(=O)O)c1ccccc1 | 35.8* | -79.8 | -1.2 | 0.8 | -15.5 | 37.2*
